The subject of one test is MCF7. The test is described as follows: Antiproliferative activity against human MCF7 cells after 72 hrs by MTT assay. It is filed as functional, cell-based. In a few lines: (§1)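 Tetrazolium colorimetric proliferation assay in HCT-116 (colon carcinoma), PC-3 (prostate) and MCF-7 (breast) cells grown in DMEM with 10% fetal calf serum plus penicillin, streptomycin and fungizone. After 24 h growth, cells were treated with compounds from 100 μM to 10 nM, given in DMSO at 1% to 3% final. MTS was added at 72 h and absorbance was read at 490 nm against untreated cells. IC50 was determined from separate duplicate experiments.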
(In general: Tetrazolium assays rely on reduction of a dye to a coloured formazan, in cell work by metabolically active cells.)

A further test deals with PC-3. The test is described as follows: Antiproliferative activity against human PC3 cells after 72 hrs by MTT assay. It counts as functional, cell-based. In outline:
as §1

A further test concerns Escherichia coli. As to the kind of experiment: Antibacterial activity against Escherichia coli. It is filed as functional, organism-based.
The next test has as its system Bacillus subtilis. As to the kind of experiment: Antibacterial activity against Bacillus subtilis. It counts as functional, organism-based.
Another test deals with Micrococcus luteus. The test is described as follows: Antibacterial activity against Micrococcus luteus. It counts as functional, organism-based.
Another test has as its system HCT-116. As to the kind of experiment: Antiproliferative activity against human HCT116 cells after 72 hrs by MTT assay. The settings on record: for pIC50: HCT-116, 72 h. It is filed as functional, cell-based. In a few lines: as §1
A short description of test [1]: Inhibition of hyaluronidase (unknown origin). Further details: species or system Homo sapiens.

Molecules are shown by their SMILES. pIC50: −log10 of the molar value. Activity calls are given as the source filed them. No cut-off for these calls is given here.

The pIC50 is the negative decadic logarithm of the IC50, by convention in mol/L.

Regarding `C=C1C(=O)O[C@@H]2[C@H]1C(=O)O[C@@H]2CCCCCC`, the pIC50 was 5.40 with MCF7 (MCF7, 72 h); 5.19 in the test with PC-3 (PC-3, 72 h); 5.15 in the test with HCT-116. In addition, the outcome in the test with Escherichia coli, in the test with Bacillus subtilis and with Micrococcus luteus was inactive.
For the compound `CCCCCC[C@H]1OC(=O)[C@@H]2[C@H]1OC(=O)[C@]21CCC=C[C@H]1/C=C/[C@@H]1O[C@H](C)C[C@@H]1O`, the result in the test with MCF7, with PC-3, with Escherichia coli, in the test with Bacillus subtilis, in the test with Micrococcus luteus and in the test on HCT-116 was inactive. Moreover, in test [1], the negative logarithm of the IC50 (pIC50) is 3.52.
Take `C=C(C(=O)O)[C@H]1C[C@@H](CCCCCC)OC1=O`: the result in the test on Escherichia coli, with Bacillus subtilis and with Micrococcus luteus was inactive. This compound showed a pIC50 in the test with HCT-116 of 4.74.
`CC1(C)[C@@H](O[C@H]2O[C@H](C(=O)O)[C@@H](O)[C@H](O)[C@H]2O[C@@H]2O[C@H](C(=O)O)[C@@H](O)[C@H](O)[C@H]2O)CC[C@]2(C)[C@H]3C(=O)C=C4[C@@H]5C[C@@](C)(C(=O)O)CC[C@]5(C)CC[C@@]4(C)[C@]3(C)CC[C@@H]12` [GLYCYRRHIZIN] showed a pIC50 in test [1] of 3.49.

The values are drawn from ChEMBL document CHEMBL4130514, “Sporothriolide-Related Compounds from the Fungus Hypoxylon monticulosum CLL-205 Isolated from a Sphaerocladina Sponge from the Tahiti Coast” (J Nat Prod, 2017).
